From ChEMBL document CHEMBL1811786, “Identification of MK-5710 ((8aS)-8a-methyl-1,3-dioxo-2-[(1S,2R)-2-phenylcyclo- propyl]-N-(1-phenyl-1H-pyrazol-5-yl)hexahydro-imidazo[1,5-a]pyrazine-7(1H)-carboxamide), a potent smoothened antagonist for use in Hedgehog pathway dependent malignancies, part 2” (Bioorg Med Chem Lett, 2011) come the findings set out here.

Data set [1] addresses T1, Protein smoothened (Homo sapiens, UniProt Q99835). The data set is described as follows: Displacement of BODIPY-cyclopamine from human Smo expressed in HEK293 cells in presence of 2% fetal calf serum. It counts as cell-based. In a few lines:
(§1)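 Competition binding: displacement of fluorescently labeled bodipy-cyclopamine from recombinant human Smo expressed in HEK-293 cells. Run in 2% fetal calf serum and, separately, in 20% normal human serum. IC50 values are means of at least five experiments.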

Data set [2] has as its target T1, Protein smoothened. The data set is described as follows: Displacement of BODIPY-cyclopamine from human Smo expressed in HEK293 cells in presence of 20% normal human serum. The data set is classed as cell-based. In a few lines: as §1
Data set [3] is described as follows: Volume of distribution at steady state in rat. The data set is classed as ADME, organism-based. Particulars: in vivo, read-out: Vdss.
The species entered for the next data set is Rattus norvegicus. The data set is described as follows: Clearance in rat. It counts as ADME, organism-based. The settings on record: in vivo.
A short description of data set [4]: Half life in rat. The data set is classed as ADME, organism-based. Particulars: in vivo.
Data set [5] is described as follows: Plasma protein binding in human assessed as unbound fraction. It counts as ADME, cell-free.
Data set [6] is described as follows: Antiproliferative activity against irradiated Ptch +/- mouse medulloblastoma cells. It counts as functional. The settings on record: Medulloblastoma cell, light or radiation study. In a few lines: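 Proliferation of irradiated Ptch +/- mouse medulloblastoma cells, which depend on the Hh pathway; readout reported as CC50.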
For another data set, the target named is CYP3A4 (Homo sapiens, UniProt P08684). The data set is described as follows: Inhibition of CYP3A4 at 10 uM. The data set is classed as ADME.
A further data set deals with CYP2C9 (Homo sapiens, UniProt P11712). Description: Inhibition of CYP2C9 at 10 uM. It counts as ADME.
Data set [7] can be described thus: Oral bioavailability in rat. The data set is classed as ADME, organism-based. Particulars: in vivo.
Data set [8] is described as follows: Volume of distribution at steady state in dog. Particulars: in vivo, read-out: Vdss. It counts as ADME, organism-based, Canis lupus familiaris.
Data set [9] in a line: Half life in dog. It counts as ADME, organism-based, Canis lupus familiaris. The settings on record: in vivo.
A further data set is filed under the species Canis familiaris. The data set is described as follows: Clearance in dog. It counts as ADME, organism-based, Canis lupus familiaris. The settings on record: in vivo.

A word on the IC50: it is the concentration needed to halve the response being measured. A word on the clearance: it is the rate of elimination divided by the concentration. High values mean efficient removal, low ones inefficient removal. By half-life is commonly meant how long it takes for the measured level to halve. Read a high half-life as slow loss. What is called fraction unbound is the share of the substance not bound to proteins or other matrix. As a reminder, the CC50 is the concentration at which the toxic effect on the cells reaches its halfway point. Low readings indicate harm at low concentration, high ones better tolerance by the cells. What is called inhibition is the drop in the measured response relative to a control, in per cent. A higher inhibition goes with strong suppression. In general, bioavailability refers to the share of a dose that reaches the circulation, judged against a reference dose that is usually intravenous. Lower therefore signals poor availability.

T1 sequence (Q99835 whole entry): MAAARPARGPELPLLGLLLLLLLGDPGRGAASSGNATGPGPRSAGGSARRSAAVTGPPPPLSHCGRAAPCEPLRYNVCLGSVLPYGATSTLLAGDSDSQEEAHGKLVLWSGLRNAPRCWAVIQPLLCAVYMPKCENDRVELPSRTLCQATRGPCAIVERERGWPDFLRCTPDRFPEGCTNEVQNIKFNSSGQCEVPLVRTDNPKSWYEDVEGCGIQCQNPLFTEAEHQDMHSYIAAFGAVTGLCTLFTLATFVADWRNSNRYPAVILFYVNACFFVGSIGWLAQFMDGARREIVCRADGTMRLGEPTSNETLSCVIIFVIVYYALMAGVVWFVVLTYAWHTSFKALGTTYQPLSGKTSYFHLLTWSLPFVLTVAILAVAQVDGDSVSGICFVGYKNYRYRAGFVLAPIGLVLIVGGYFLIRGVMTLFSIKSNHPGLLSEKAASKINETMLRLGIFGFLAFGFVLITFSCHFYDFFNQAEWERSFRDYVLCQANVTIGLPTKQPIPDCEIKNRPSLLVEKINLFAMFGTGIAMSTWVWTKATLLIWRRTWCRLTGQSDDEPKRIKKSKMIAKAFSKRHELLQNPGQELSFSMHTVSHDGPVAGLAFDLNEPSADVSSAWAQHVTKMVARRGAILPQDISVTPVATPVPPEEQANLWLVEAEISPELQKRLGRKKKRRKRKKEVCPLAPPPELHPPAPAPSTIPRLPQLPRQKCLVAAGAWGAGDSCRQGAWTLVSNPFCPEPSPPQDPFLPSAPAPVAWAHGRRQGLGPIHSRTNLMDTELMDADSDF
Chain of CYP3A4 (P08684 whole entry): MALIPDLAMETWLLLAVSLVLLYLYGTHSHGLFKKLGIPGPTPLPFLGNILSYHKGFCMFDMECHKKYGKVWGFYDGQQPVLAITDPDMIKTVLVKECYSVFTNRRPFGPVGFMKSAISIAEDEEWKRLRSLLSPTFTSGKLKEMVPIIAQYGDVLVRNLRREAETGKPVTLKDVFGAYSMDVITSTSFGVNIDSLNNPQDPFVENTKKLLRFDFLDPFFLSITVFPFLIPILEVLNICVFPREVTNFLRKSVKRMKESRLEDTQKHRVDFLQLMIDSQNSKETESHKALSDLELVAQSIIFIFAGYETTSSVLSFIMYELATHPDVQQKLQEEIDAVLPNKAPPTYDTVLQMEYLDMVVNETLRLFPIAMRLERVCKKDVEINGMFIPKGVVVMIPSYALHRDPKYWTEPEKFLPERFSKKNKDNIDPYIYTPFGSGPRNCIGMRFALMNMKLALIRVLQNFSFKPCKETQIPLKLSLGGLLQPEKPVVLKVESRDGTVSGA
Chain of CYP2C9 (P11712 whole entry): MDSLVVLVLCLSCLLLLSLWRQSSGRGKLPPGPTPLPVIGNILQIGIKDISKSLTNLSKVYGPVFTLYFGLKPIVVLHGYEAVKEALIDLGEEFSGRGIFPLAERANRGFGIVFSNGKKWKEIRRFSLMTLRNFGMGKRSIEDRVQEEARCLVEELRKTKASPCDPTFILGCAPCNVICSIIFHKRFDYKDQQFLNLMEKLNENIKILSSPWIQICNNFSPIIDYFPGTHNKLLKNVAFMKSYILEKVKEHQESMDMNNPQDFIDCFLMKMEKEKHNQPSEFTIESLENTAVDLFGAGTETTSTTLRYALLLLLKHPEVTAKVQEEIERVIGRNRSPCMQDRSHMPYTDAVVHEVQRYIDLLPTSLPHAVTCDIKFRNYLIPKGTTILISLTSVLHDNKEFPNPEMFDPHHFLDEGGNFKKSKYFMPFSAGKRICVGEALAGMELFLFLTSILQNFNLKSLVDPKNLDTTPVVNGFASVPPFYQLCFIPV

For `C[C@@]12CN(C(=O)Nc3ccccc3-c3ccccc3)CCN1C(=O)N([C@H]1C[C@@H]1c1ccccc1)C2=O`, the results for the IC50 on Protein smoothened [1] and on Protein smoothened [2] were 19 nM and 60 nM, respectively.
On to `O=C(Nc1cccc(Cl)c1Cl)N1CCN2C(=O)N([C@@H]3C[C@H]3c3ccccc3)C(=O)[C@@H]2C1`, for which, on Protein smoothened [1], the IC50 worked out at 670 nM.
On the same count and under the same terms, to `O=C(Nc1ccccc1-c1ccccc1)N1CCN2C(=O)N(C3CC3c3ccccc3)C(=O)C2C1` (stereo in doubt; 3) belongs 48 nM.
`O=C(Nc1cccnc1-c1cccc(Cl)c1)N1CCN2C(=O)N([C@H]3C[C@@H]3c3ccccc3)C(=O)[C@@H]2C1`: the Vd in data set [3] was found to be 4.1 L/kg. The clearance in the data set listed under Rattus norvegicus stood at 54 mL/min/kg. For the same compound, the results for the IC50 at Protein smoothened [1] and on Protein smoothened [2] were 4 nM and 15 nM, respectively. In [4], this compound had a half-life of 1.3 h.
Consider `O=C(Nc1ccccc1-c1ccccc1)N1CCN2C(=O)N([C@H]3C[C@@H]3c3ccccc3)C(=O)[C@@H]2C1`, for which the Vd in data set [3] turned out to be 8 L/kg. For the same compound, the fraction unbound in data set [5] was 0.044. Besides, in data set [6], the CC50 is 2 nM. Further, in the data set filed under Rattus norvegicus, the clearance was found to be 56 mL/min/kg. Moreover, the inhibition at 10 µM at CYP3A4 and against CYP2C9 was 50% each time. For the same compound, the IC50 is 21 nM at Protein smoothened [1] and 70 nM at Protein smoothened [2]. The compound also showed a half-life in data set [4] of 2.7 h.
Turning to `O=C(Nc1ccccc1-c1ccccc1)N1CCN2C(=O)N(C3CC3c3ccccc3)C(=O)C2C1` (stereo in doubt; 5), the IC50 on Protein smoothened [1] was 95 nM.
On to `O=C(Nc1cccc(Cl)c1Cl)N1CCN2C(=O)N([C@H]3C[C@@H]3c3ccccc3)C(=O)[C@H]2C1`, for which the IC50 on Protein smoothened [1] is 650 nM.
For `O=C(Nc1ccnn1-c1cccc(Cl)c1)N1CCN2C(=O)N([C@H]3C[C@@H]3c3ccccc3)C(=O)[C@@H]2C1`, the IC50 on Protein smoothened [1] stood at 18 nM; at Protein smoothened [2], 32 nM.
As to `O=C(Nc1cccnc1-c1ccccc1)N1CCN2C(=O)N([C@H]3C[C@@H]3c3ccccc3)C(=O)[C@@H]2C1`, in [7], the bioavailability is 31%. The Vd in [3] is 6.7 L/kg. In addition, the clearance in the data set listed under Rattus norvegicus was determined as 54 mL/min/kg. In addition, the IC50 on Protein smoothened [1] and on Protein smoothened [2] was 12 nM in each case. Moreover, in data set [4], the half-life is 4.9 h.
In the case of `O=C(Nc1cccnc1-c1ccsc1)N1CCN2C(=O)N([C@H]3C[C@@H]3c3ccccc3)C(=O)[C@@H]2C1`, the bioavailability in [7] stood at 41%. In addition, the Vd is 10 L/kg in data set [3] and 1 L/kg in data set [8]. For the same compound, the half-life in [9] was 3.1 h; in data set [4], 10 h. For the same compound, the clearance in the data set listed under Canis familiaris was determined as 7.6 mL/min/kg; in the data set listed under Rattus norvegicus it was 58 mL/min/kg. The IC50 on Protein smoothened [1] came to 21 nM; at Protein smoothened [2], 42 nM.
In the case of `O=C(Nc1ccnn1-c1cccc(F)c1)N1CCN2C(=O)N([C@H]3C[C@@H]3c3ccccc3)C(=O)[C@@H]2C1`, the results for the IC50 at Protein smoothened [1] and at Protein smoothened [2] were 7 nM and 9 nM, respectively.
